# Activity calls are given as the source filed them. The calls are words filed in the database; no cut-off is given here.
# What was measured:
# [1] = target: T1, Prostaglandin E2 receptor EP1 subtype (Homo sapiens, UniProt P34995); assay: Displacement of [3H]GW875240X from human prostanoid EP1 receptor expressed in CHO-K1 cells after 45 mins by topcount liquid scintillation counting; assay type: cell-based
# T1 sequence (P34995 whole entry): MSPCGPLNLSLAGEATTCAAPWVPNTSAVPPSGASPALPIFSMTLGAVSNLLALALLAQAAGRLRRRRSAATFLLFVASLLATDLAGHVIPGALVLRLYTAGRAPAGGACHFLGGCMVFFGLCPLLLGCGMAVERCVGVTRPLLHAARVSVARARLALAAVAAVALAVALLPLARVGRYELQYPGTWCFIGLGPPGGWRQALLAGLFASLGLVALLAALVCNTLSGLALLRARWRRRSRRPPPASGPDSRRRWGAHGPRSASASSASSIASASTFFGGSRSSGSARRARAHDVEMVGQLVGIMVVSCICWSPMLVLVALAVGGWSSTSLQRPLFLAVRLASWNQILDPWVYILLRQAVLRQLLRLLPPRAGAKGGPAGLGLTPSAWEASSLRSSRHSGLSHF
# Method in brief: (§1)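 Radioligand binding at the EP1 receptor. Either [3H]-GW875240X or [3H]-PGE2 is the displaced ligand. Values are pIC50, means of at least three experiments.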
# [2] = target: T1, Prostaglandin E2 receptor EP1 subtype; assay: Displacement of [3H]PGE2 from human prostanoid EP1 receptor expressed in CHO-K1 cells after 30 mins by topcount liquid scintillation counting; assay type: cell-based; method in brief: as §1
# Rattus norvegicus [3] = assay: Analgesic activity in rat assessed as reversal of complete Freund's adjuvant-induced inflammatory pain at 30 mg/kg, po after 1 hr post dose relative to 10 mg/kg of celecoxib; assay type: functional, organism-based
# Method in brief: (§2)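 Rat CFA inflammatory pain model. Oral dosing in 1% methylcellulose. Hypersensitivity reversal is read by weight bearing, at 1 h post-dose. The 5 mg/kg study was also read at 3 h. Dose-response groups were 3, 10 and 30 mg/kg, or 1, 3 and 10 mg/kg, with ED50 derived. Celecoxib at 10 mg/kg po served as the standard.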
# Liver microsomes = assay: Intrinsic clearance in human liver microsomes; assay type: ADME, Microsome
# [4] = Solubility of the compound in simulated gastric fluid after 1 hr; assay type: physicochemical
# Method in brief: (§3)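 Solubility is measured after 1 h in water, SGF, FaSSIF and FeSSIF, in µg/mL.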
# [5] = Solubility of the compound in fasted state simulated intestinal fluid after 1 hr; assay type: physicochemical; method in brief: as §3
# [6] = Solubility of the compound in fed state simulated intestinal fluid after 1 hr; assay type: physicochemical; method in brief: as §3
# [7] = Lipophilicity, log D of compound at pH 7.4 by shake flask method; assay type: physicochemical; settings: buffer
# Method in brief: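 Log D is determined by the shake flask method at pH 7.4.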
# P-gp [8] = assay: Permeability across MDCK cells expressing p-gp; assay type: ADME, cell-based, Canis lupus familiaris; settings: dog, MDCK-MDR1; read-out: permeability
# Method in brief: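 MDCK cells. Passive permeability is reported as Pexact (nm/sec), and efflux ratio is used to assess Pgp substrate status.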
# P-gp [9] = assay: Efflux ratio of the compound in MDCK cells expressing p-gp; assay type: ADME, cell-based, Canis lupus familiaris; settings: dog, MDCK-MDR1
# Method in brief: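 MDCK cell monolayers were used to measure permeability. The efflux ratio is reported alongside exact permeability (Pexact, nm/sec) and was used to judge whether the compound is a Pgp substrate.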
# Rattus norvegicus [10] = assay: Analgesic activity in po dosed rat assessed as reversal of complete Freund's adjuvant-induced inflammatory pain after 1 hr post dose; assay type: functional; method in brief: as §2
# [11] = Blood clearance in rat at 1 mg/kg, iv; assay type: ADME, organism-based; design: dose 1 mg/kg, route intravenous
# [12] = Volume of distribution at steady state in rat at 1 mg/kg, iv; assay type: ADME, organism-based; design: dose 1 mg/kg, route intravenous; settings: in vivo, read-out: Vdss
# [13] = Half life in rat at 1 mg/kg, iv; assay type: ADME, organism-based; design: dose 1 mg/kg, route intravenous; settings: in vivo
# [14] = Oral bioavailability in rat at 3 mg/kg; assay type: ADME, organism-based; settings: in vivo
# Method in brief: (§4)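 Rat oral pharmacokinetics at 3 mg/kg in 1% (w/v) aqueous methylcellulose. Bioavailability and half-life are derived.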
# [15] = Half life in rat at 3 mg/kg, po; assay type: ADME, organism-based; design: dose 3 mg/kg, route oral; settings: in vivo; method in brief: as §4
# [16] = Drug level in blood of rat complete Freund's adjuvant-induced inflammatory pain model at 3 mg/kg, po after 1 hr; assay type: ADME, organism-based; design: dose 3 mg/kg, route oral; settings: read-out: Drug uptake
# Method in brief: (§5)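 Blood and brain samples are taken from CFA rats after oral dosing in 1% methylcellulose. Sampling is at 1 h post-dose, and at 3 h in the 5 mg/kg study. Concentrations are in µM or nM, n = 7 or n = 6 for blood and n = 3 for brain. The brain:blood ratio is calculated from the same rats.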
# [17] = Drug level in blood of rat complete Freund's adjuvant-induced inflammatory pain model at 10 mg/kg, po after 1 hr; assay type: ADME, organism-based; design: dose 10 mg/kg, route oral; settings: read-out: Drug uptake; method in brief: as §5
# [18] = Drug level in blood of rat complete Freund's adjuvant-induced inflammatory pain model at 30 mg/kg, po after 1 hr; assay type: ADME, organism-based; design: dose 30 mg/kg, route oral; settings: read-out: Drug uptake; method in brief: as §5
# [19] = Drug level in brain of rat complete Freund's adjuvant-induced inflammatory pain model at 30 mg/kg, po after 1 hr; assay type: ADME, organism-based; design: dose 30 mg/kg, route oral; settings: read-out: Drug uptake; method in brief: as §5
# [20] = Ratio of drug level in brain to blood in rat complete Freund's adjuvant-induced inflammatory pain model at 30 mg/kg, po after 1 hr; assay type: ADME, organism-based; design: dose 30 mg/kg, route oral; settings: read-out: BBR; method in brief: as §5
# Rattus norvegicus [21] = assay: Analgesic activity in rat assessed as reversal of complete Freund's adjuvant-induced inflammatory pain at 5 mg/kg, po after 1 hr post dose; assay type: functional, organism-based; design: dose 5 mg/kg; method in brief: as §2
# Rattus norvegicus [22] = assay: Analgesic activity in rat assessed as reversal of complete Freund's adjuvant-induced inflammatory pain at 5 mg/kg, po after 3 hrs post dose; assay type: functional, organism-based; design: dose 5 mg/kg; method in brief: as §2
# [23] = Ratio of drug level in brain to blood in rat complete Freund's adjuvant-induced inflammatory pain model at 5 mg/kg, po after 3 hrs; assay type: ADME, organism-based; design: dose 5 mg/kg, route oral; settings: read-out: BBR; method in brief: as §5
# Rattus norvegicus [24] = assay: Analgesic activity in rat assessed as reversal of complete Freund's adjuvant-induced inflammatory pain at 10 mg/kg, po after 1 hr post dose; assay type: functional; method in brief: as §2
# Blood = assay: Fraction unbound in blood of po dosed rat complete Freund's adjuvant-induced inflammatory pain model; assay type: ADME, organism-based; settings: in vivo
# Rattus norvegicus [25] = assay: Analgesic activity in po dosed rat chronic joint pain model; assay type: functional
# Method in brief: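 Rat joint pain model of chronic inflammatory pain. Oral dosing b.i.d. at 1, 3, 10 and 30 mg/kg, or at 0.3, 1, 3 and 10 mg/kg. Reversal of hypersensitivity is scored, with statistical significance testing, and ED50 is calculated.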
# [26] = Ratio of drug level in brain to blood in rat complete Freund's adjuvant-induced inflammatory pain model at 10 mg/kg, po after 1 hr; assay type: ADME, organism-based; design: dose 10 mg/kg, route oral; settings: read-out: BBR; method in brief: as §5
# [27] = Drug level in brain of rat complete Freund's adjuvant-induced inflammatory pain model at 10 mg/kg, po after 1 hr; assay type: ADME, organism-based; design: dose 10 mg/kg, route oral; settings: read-out: Drug uptake; method in brief: as §5
# Brain = assay: Fraction unbound in brain of po dosed rat complete Freund's adjuvant-induced inflammatory pain model; assay type: ADME, organism-based; settings: in vivo
compound,measurement,setting,value
Cc1cc(C(=O)N[C@H]2CC[C@H](O)CC2)nn1Cc1cc(Cl)cc2cc(-c3ccccc3)oc12,IC50,[1],7.94 nM
CO[C@H]1CC[C@H](NC(=O)c2cc(C)n(Cc3cc(Cl)cc4cc(C(C)C)oc34)n2)CC1,IC50,[1],316 nM
Cc1cc(C(=O)O)nn1Cc1cc(Cl)cn2nc(C(C)C)cc12,IC50,[1],> 1000 nM
Cc1cc(-c2nc3ccccc3[nH]2)nn1Cc1cc(Cl)cc2cc(C(C)C)oc12,IC50,[2],50.1 nM
Cc1cc(NC(=O)C2(F)CCNCC2)nn1Cc1cc(Cl)cc2cc(-c3ccccc3)oc12,IC50,[1],39.8 nM
Cc1cc(C(=O)NC2CCOCC2)nn1Cc1cc(Cl)cc2cc(C(C)C)oc12,IC50,[2],63.1 nM
Cc1cc(C(=O)O)nn1Cc1cc(Cl)cn2cc(C(C)C)cc12,IC50,[2],126 nM
Cc1cc(NC(=O)C2CCN(CC(F)(F)F)CC2)nn1Cc1cc(Cl)cc2cc(-c3ccccc3)oc12,IC50,[1],25.1 nM
Cc1cc(C(=O)NCC2CCNCC2)nn1Cc1cc(Cl)cc2cc(-c3ccccc3)oc12,IC50,[1],20 nM
Cc1cc(C(=O)O)nn1Cc1cc(Cl)cc2oc(C(C)C)cc12,IC50,[1],251 nM
Cc1cc(C(=O)NN2CCOCC2)nn1Cc1cc(Cl)cc2cc(C(C)C)oc12,Activity,Rattus norvegicus [3],Active
same,IC50,[2],50.1 nM
same,CL,Liver microsomes,1.1 mL/min/g
same,solubility at 1 h,[4],1 µg/mL
same,solubility at 1 h,[5],5 µg/mL
same,solubility at 1 h,[6],71 µg/mL
same,logD,[7],2.6
same,Papp,P-gp [8],67.1 ×10⁻⁶ cm/s
same,efflux ratio,P-gp [9],0.9
same,ED50,Rattus norvegicus [10],14.7 mg/kg
same,clearance,[11],85 mL/min/kg
same,Vd,[12],3 L/kg
same,half-life,[13],0.5 h
same,bioavailability,[14],19%
same,half-life,[15],1.7 h
same,concentration at 1 h,[16],1.95 µM
same,concentration at 1 h,[17],5.61 µM
same,concentration at 1 h,[18],10.2 µM
same,concentration at 1 h,[19],11.3 µM
same,Kp at 1 h,[20],1.05
same,Activity,Rattus norvegicus [21],Active
same,Activity,Rattus norvegicus [22],inactive
same,Kp at 3 h,[23],1.15
Cc1cc(C(=O)NC(C)(C)C)nn1Cc1cc(Cl)cc2cc(-c3ccccc3)oc12,IC50,[1],10 nM
same,logD,[7],2.9
same,ED50,Rattus norvegicus [10],5 mg/kg
same,clearance,[11],28 mL/min/kg
same,Vd,[12],4.3 L/kg
same,half-life,[13],4.2 h
same,Activity,Rattus norvegicus [24],95%
same,Fu,Blood,0.028%
same,ED50,Rattus norvegicus [25],0.6 mg/kg
same,Kp at 1 h,[26],0.3
same,concentration at 1 h,[27],0.112 µM
same,concentration at 1 h,[17],0.381 µM
same,Fu,Brain,0.017%
Cc1cc(C(=O)O)nn1Cc1cc(Cl)cc2cc(C(C)(C)C)oc12,IC50,[1],63.1 nM
Cc1cc(C(N)=O)nn1Cc1cc(Cl)cc2cc(-c3ccccc3)oc12,IC50,[1],5.01 nM
Cc1cc(C(=O)O)nn1Cc1cc(Cl)cc2nc(C(C)C)cn12,IC50,[2],> 1000 nM
Cc1cc(C(=O)NC2CC2)nn1Cc1cc(Cl)cc2cc(-c3ccccc3)oc12,IC50,[1],5.01 nM

# Source: ChEMBL document CHEMBL1914431, “Discovery of a novel series of nonacidic benzofuran EP1 receptor antagonists” (Bioorg Med Chem Lett, 2011)
